Measured values: the RNAGym collection of RNA variant scans (doi:10.1126/science.aae0568)
This sample holds only a part of the variants without activity.

B1: tRNA (parent)
chain: GUUCCGUUGGCGUAAUGGUAACGCGUCUCCCUCCUAAGGAGAAGACUGCGGGUUCGAGUCCCGUACGGAACG

Variants of: B1
Assay: yeast fitness relative to wild type (ratio to wild type); higher = fitter; tRNA-Arg(CCU), competitive growth, 37 C, YPD
Method in brief: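 Changes in genotype frequencies gave Darwinian fitness relative to wild type. Frequencies were read by 100-nucleotide paired-end sequencing of gene amplicons before and after pooled Saccharomyces cerevisiae strains, carrying tRNA-Arg(CCU) gene variants at the native locus, were competed in YPD at 37°C for 24 hours in six replicates. A genotype was kept only with ≥ 100 starting reads, and estimates < 0.5 were set to 0.5.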

| Variant | yeast fitness |
| --- | --- |
| G18C C29U G39A C49U G56C | ≤ 0.5 |
| G18C C29U G50C | ≤ 0.5 |
| G18C C30A | 0.642 |
| G18C C30G | ≤ 0.5 |
| G18C C30G A65C | 0.541 |
| G18C C30G C62G | ≤ 0.5 |
| G18C C30G U32C | ≤ 0.5 |
| G18C C30G U32C U53A | ≤ 0.5 |
| G18C C30U A42G C55A | 0.533 |
| G18C C30U A45C A69U | ≤ 0.5 |
| G18C C30U C31U G48A | ≤ 0.5 |
| G18C C30U C33U C49U | 0.608 |
| G18C C30U U64A | ≤ 0.5 |
| G18C C31A | 0.634 |
| G18C C31A A37G G58C | ≤ 0.5 |
| G18C C31G A36C A45G A65G | 0.595 |
| G18C C31G A42G | 0.505 |
| G18C C31U A43U | 0.588 |
| G18C C31U C46U | ≤ 0.5 |
| G18C C33A | 0.592 |
| G18C C33A G39C G41C G44C | ≤ 0.5 |
| G18C C33G A40G C61U | ≤ 0.5 |
| G18C C33G A40G G58A U64A | 0.59 |
| G18C C33G C49G | ≤ 0.5 |

| Variant | yeast fitness |
| --- | --- |
| G18C C34G A45C | ≤ 0.5 |
| G18C C46A | 0.726 |
| G18C C46U | 0.626 |
| G18C C49A C61G | 0.694 |
| G18C C49G | 0.734 |
| G18C C49G A65U | 0.66 |
| G18C C49U | 0.607 |
| G18C C49U A69U | ≤ 0.5 |
| G18C C55U G67C | 0.565 |
| G18C C60G | ≤ 0.5 |
| G18C C60G A65G | 0.544 |
| G18C C60G A70C | ≤ 0.5 |
| G18C C60U A70U | ≤ 0.5 |
| G18C C62A | ≤ 0.5 |
| G18C C62A G68C | ≤ 0.5 |
| G18C C62U | 0.611 |
| G18C C66A A69U | ≤ 0.5 |
| G18C G23A | ≤ 0.5 |
| G18C G23A G25C A37G A43C A65C | ≤ 0.5 |
| G18C G23A G25C A37G A43C C55G | ≤ 0.5 |
| G18C G23A G25C A37G A43C C55G C62A G68A | ≤ 0.5 |
| G18C G23A G25C A37G A43C C55G G68A | 0.551 |
| G18C G23A G25C U26C A37G A43C C55G G68A | ≤ 0.5 |
| G18C G23C | 0.577 |

| Variant | yeast fitness |
| --- | --- |
| G18C G23C G39A C55A | 0.696 |
| G18C G23C U53A A69C | ≤ 0.5 |
| G18C G25A G38C G41A | ≤ 0.5 |
| G18C G25C U28G A42G C49U A57U | 0.557 |
| G18C G38U G51A | ≤ 0.5 |
| G18C G39C | 0.683 |
| G18C G41A A42C G50C A70G | ≤ 0.5 |
| G18C G41C G44C C55A | ≤ 0.5 |
| G18C G44A G67U | ≤ 0.5 |
| G18C G44A G68A | ≤ 0.5 |
| G18C G44C | 0.637 |
| G18C G44U | 0.554 |
| G18C G48A | 0.571 |
| G18C G50A U59C | ≤ 0.5 |
| G18C G50U U53A | ≤ 0.5 |
| G18C G51A | 0.518 |
| G18C G51A A57G C66A | ≤ 0.5 |
| G18C G51A C66A | 0.537 |
| G18C G52A C62G | 0.55 |
| G18C G52C | 0.819 |
| G18C G56A | 0.739 |
| G18C G56C | 0.524 |
| G18C G56C C62U | ≤ 0.5 |
| G18C G67A | 0.728 |

| Variant | yeast fitness |
| --- | --- |
| G18C G67C | 0.656 |
| G18C G67U | 0.632 |
| G18C G68A | 0.619 |
| G18C U19A U28G A40C | ≤ 0.5 |
| G18C U19A U28G A40C C62G C66G | ≤ 0.5 |
| G18C U19C C29A C30G | ≤ 0.5 |
| G18C U19G A20G C33A U35C | ≤ 0.5 |
| G18C U19G A45C | 0.73 |
| G18C U19G C27U A43U | ≤ 0.5 |
| G18C U19G C27U A43U G67U | ≤ 0.5 |
| G18C U26A A45G C62G | 0.556 |
| G18C U26A C55G | ≤ 0.5 |
| G18C U26C C29G C31G C33U C46A A69C | ≤ 0.5 |
| G18C U26C G50C | ≤ 0.5 |
| G18C U28C C30U A43G C55U | ≤ 0.5 |
| G18C U28G | 0.727 |
| G18C U28G C61U A65C | ≤ 0.5 |
| G18C U32C A57U | ≤ 0.5 |
| G18C U32G A57C C62U | ≤ 0.5 |
| G18C U35A A45C | 0.671 |
| G18C U35A A65C | ≤ 0.5 |
| G18C U35G G41C C66G | ≤ 0.5 |
| G18C U47C G51A | ≤ 0.5 |
| G18C U53A | ≤ 0.5 |

| Variant | yeast fitness |
| --- | --- |
| G18C U53C A57C | ≤ 0.5 |
| G18C U53G C60A | ≤ 0.5 |
| G18C U59C | 0.559 |
| G18C U64A | 0.593 |
| G18U | 0.844 |
| G18U A20U | 0.722 |
| G18U A36C G67C | ≤ 0.5 |
| G18U A45G | 0.758 |
| G18U C24U A69U | ≤ 0.5 |
| G18U C33U C34U C66A A70C | ≤ 0.5 |
| G18U U26A | 0.623 |
| G18U U26A A69U | ≤ 0.5 |
| G18U U26A G56A G67A | 0.578 |
| G18U U26A U47C | ≤ 0.5 |
| G18U U32C A57G | 0.568 |
| U19A | 1 |
| U19A A20C C31G | ≤ 0.5 |
| U19A A20G C24U A43G G48C | ≤ 0.5 |
| U19A A20G C29A A40C G50C | ≤ 0.5 |
| U19A A20G C49U U59C C62G | ≤ 0.5 |
| U19A A20U G51C | 0.836 |
| U19A A20U U35C | 0.82 |
| U19A A21C C31G G41A A43C | ≤ 0.5 |
| U19A A21G A43C G51C G68C | ≤ 0.5 |

| Variant | yeast fitness |
| --- | --- |
| U19A A21G C27U C33U G56A | ≤ 0.5 |
| U19A A21G C29G | 0.543 |
| U19A A21U C24A U28C | ≤ 0.5 |
| U19A A21U C24A U28C U53C C60G | ≤ 0.5 |
| U19A A36C A40G A57C | ≤ 0.5 |
| U19A A36G A42C C66A | ≤ 0.5 |
| U19A A36G C46A | 0.69 |
| U19A A36G G50U U59A | ≤ 0.5 |
| U19A A36U A45U C49U U64A A70U | 0.788 |
| U19A A36U C61U | ≤ 0.5 |
| U19A A37G | 0.657 |
| U19A A37G A65G | 0.707 |
| U19A A37U C55G | 0.593 |
| U19A A37U C55G U64A | ≤ 0.5 |
| U19A A37U G41C | ≤ 0.5 |
| U19A A37U G41C G67A | ≤ 0.5 |
| U19A A37U G68U | ≤ 0.5 |
| U19A A40G C55G A65C | 0.534 |
| U19A A40G C55G A70G | ≤ 0.5 |
| U19A A40G G51A | ≤ 0.5 |
| U19A A40U | 1.07 |
| U19A A42C | 0.862 |
| U19A A42G A65C A69C A70G | ≤ 0.5 |
| U19A A42G G68U | ≤ 0.5 |

| Variant | yeast fitness |
| --- | --- |
| U19A A42U | 0.949 |
| U19A A43G | 0.867 |
| U19A A43G A57C A65U | ≤ 0.5 |
| U19A A43U A69U | 0.85 |
| U19A A43U A70U | 0.825 |
| U19A A43U C46G | 0.658 |
| U19A A43U C55G | 0.55 |
| U19A A43U C62U | 0.771 |
| U19A A45C | 0.726 |
| U19A A45G A57C | ≤ 0.5 |
| U19A A45U A69U | 0.739 |
| U19A A45U U54G | 0.631 |
| U19A A57U G67C | 0.556 |
| U19A A65C | 1.01 |
| U19A A65C C66G | ≤ 0.5 |
| U19A A65C C66G A70G | ≤ 0.5 |
| U19A A65G | 1.05 |
| U19A A69C | 1.08 |
| U19A A69U | 1.04 |
| U19A A70G | 0.913 |
| U19A C22G A42G U54A G67A | ≤ 0.5 |
| U19A C22G C34U A42G A43G A70U | ≤ 0.5 |
| U19A C22U | 0.709 |
